Assay results taken from article PMC7451030 (European journal of medicinal chemistry, 2020).

Experiments:
human GLUT1 = molecular target: T1, human GLUT1 (Homo sapiens, UniProt P11166); experiment: GLUT1 transport assay; assay type: cell-based; conditions: 100 μM compound
T1 sequence (P11166 1-492): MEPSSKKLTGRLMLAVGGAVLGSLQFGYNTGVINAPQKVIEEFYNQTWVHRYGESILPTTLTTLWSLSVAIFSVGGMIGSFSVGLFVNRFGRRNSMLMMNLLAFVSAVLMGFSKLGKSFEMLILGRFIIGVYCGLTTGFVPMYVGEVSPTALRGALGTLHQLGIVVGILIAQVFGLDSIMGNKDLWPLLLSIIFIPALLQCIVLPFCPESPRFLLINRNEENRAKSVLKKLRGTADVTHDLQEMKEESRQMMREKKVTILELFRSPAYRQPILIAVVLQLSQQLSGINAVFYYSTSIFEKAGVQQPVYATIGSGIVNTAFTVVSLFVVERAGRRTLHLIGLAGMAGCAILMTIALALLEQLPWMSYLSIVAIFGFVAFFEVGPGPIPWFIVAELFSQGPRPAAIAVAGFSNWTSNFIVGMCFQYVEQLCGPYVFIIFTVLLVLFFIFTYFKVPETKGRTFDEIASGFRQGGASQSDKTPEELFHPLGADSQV
Summary of the method: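 hxt0 yeast VW4000fgy1 expressing human GLUT1 was grown at 30 °C in SC-uracil with 2% maltose for 2–3 days, then 2% glucose for 1–2 days. Cells were resuspended in PBS pH 7.4 at OD600 ~10 and given 100 µM compound (1% DMSO final). Uptake of 5 mM 14C-glucose ran 10 min, then ice-cold KPi/LiCl quench pH 5.5, filtration and scintillation counting. Activity was taken relative to 1% DMSO and 200 µM phloretin.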

human GLUT4 = molecular target: T2, human GLUT4 (Homo sapiens, UniProt P14672); experiment: GLUT4 transport assay; assay type: cell-based; conditions: 100 μM compound
T2 sequence (P14672 1-509): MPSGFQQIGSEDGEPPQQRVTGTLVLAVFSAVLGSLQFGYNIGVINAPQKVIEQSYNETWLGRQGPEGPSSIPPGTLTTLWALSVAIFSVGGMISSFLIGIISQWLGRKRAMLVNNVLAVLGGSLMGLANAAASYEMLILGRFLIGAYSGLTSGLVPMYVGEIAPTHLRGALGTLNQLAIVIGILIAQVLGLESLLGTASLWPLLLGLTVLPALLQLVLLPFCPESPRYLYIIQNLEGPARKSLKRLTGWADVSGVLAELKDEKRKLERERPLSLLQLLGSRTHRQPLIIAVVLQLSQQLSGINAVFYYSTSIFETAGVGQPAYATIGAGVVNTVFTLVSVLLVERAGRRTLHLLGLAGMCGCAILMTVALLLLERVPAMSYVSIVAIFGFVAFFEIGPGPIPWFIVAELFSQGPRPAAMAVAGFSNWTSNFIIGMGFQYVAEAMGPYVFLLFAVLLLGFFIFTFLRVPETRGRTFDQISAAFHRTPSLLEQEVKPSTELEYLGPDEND
Summary of the method: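 GLUT4 was expressed in hxt0 yeast VW4000fgy1erg4 grown at 30 °C in SC-uracil with 1% maltose, then 0.2% glucose. Washed cells were assayed in PBS pH 7.4 at OD600 ~10 with 100 µM compound (1% DMSO final) and 5 mM 14C-glucose for 10 min. The reaction was stopped with cold KPi/LiCl pH 5.5, then filtered and counted by scintillation. Values are relative to 1% DMSO and 200 µM phloretin controls.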

human GLUT5 = experiment: GLUT5 transport assay; assay type: cell-based; conditions: 100 μM compound; 10 mM C14-fructose
Summary of the method: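 VW4000 hxt0 yeast carrying human GLUT5 was grown for 1 day in YEP with 2% maltose and 100 µg/ml G418, then 1–2 days in 2% fructose with G418, at 30 °C. Cells in PBS pH 7.4 at OD600 ~10 received 100 µM compound (1% DMSO final) and 10 mM 14C-fructose for 10 min. Cold quench pH 5.5 and filtration followed, with scintillation read-out. Controls: 1% DMSO and 100 µM MSNBA.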

CEM xenograft tumor = conditions: for xenograft volume of untreated group relative to treated group: SCID mice, CEM xenograft, doxorubicin 20 mg/kg i.p., F18 50 mg/kg i.p., 18 days
[1] = Differential Nuclear Staining; assay type: cell-based; conditions: human
Summary of the method: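 CC50 determined by DNS assay in CCRF-CEM (RPMI) and in non-cancerous HS-27 fibroblasts (DMEM). Both media had 10% FBS and penicillin/streptomycin, at 37 °C and 5% CO2. Cells were seeded at 10,000/well (HS-27 at 3,000/well) and treated at 0.5–100 µM for 48 h, in quadruplicate. Hoechst and PI were added 2 h before imaging. Controls: DMSO, H2O2 and untreated. Ratio = HS-27 CC50 / CEM CC50.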

GLUT1 = conditions: read-out: GLUT1 IC50; commercially available GLUT1 inhibitor; cited from earlier work
CEM cells = experiment: Cell cycle analysis by flow cytometry; assay type: cell-based, human; conditions: CEM, 10, 25 or 50 μM, 72 h
[2] = test system: p-mTOR, CDK2, GRP78 and Caspase 3 in F18-treated cells; experiment: Western blotting of cell signaling proteins; assay type: cell-based, human; conditions: 10 μM, 6 h
Summary of the method: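 Treated cells were washed in cold PBS and lysed in Laemmli buffer (62.5 mM Tris-HCl pH 6.8, 10% glycerol, 2% SDS) with protease inhibitors, then sonicated and protein quantified. Membranes were blocked 45 min in PBS-Tween-5% milk. Primary antibodies ran 3 h and secondary 1 h, both at room temperature. Controls: untreated and staurosporine.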

normal WBCs = experiment: MTT viability assay on non-transformed WBCs; assay type: cell-based, human; conditions: 187.2 μM vs 1.7 μM

Compound	decrease of relative transport activity of GLUT1, primary screen (human GLUT1)	decrease of relative transport activity of GLUT4, primary screen (human GLUT4)	inhibition of GLUT5 transport activity, primary screen (human GLUT5)	xenograft volume of untreated group relative to treated group (CEM xenograft tumor)	also measured
O=C(CN1C(=O)S/C(=C/c2ccco2)C1=O)Nc1ccc([N+](=O)[O-])cc1 [Compound F14, 2-(5-(Furan-2-ylmethylene)-2,4-dioxothiazolidin-3-yl)-N-(4-nitrophenyl) acetamide]	did not inhibit	did not inhibit	did not inhibit	–	–
COc1cccc2c1C(=O)c1c(O)c3c(c(O)c1C2=O)C[C@@](O)(C(=O)CO)C[C@@H]3O[C@H]1C[C@H](N)[C@H](O)[C@H](C)O1 [doxorubicin, reference compound]	–	–	–	approximately 1.5 times	–
O=C(CN1C(=O)S/C(=C/c2ccco2)C1=O)Nc1ccc(Cl)c(Cl)c1 [Compound F19, N-(3,4-dichlorophenyl)-2-(5-(furan-2-ylmethylene)-2,4-dioxothiazolidin-3-yl) acetamide]	at least 50%	at least 50%	neither F18 nor F19 affected the transport activity of GLUT5	–	selectivity ratio at 48 h [1]: > 12.8
CC(=O)CC(=O)Nc1ccc(Cl)c(C(F)(F)F)c1 [Fasentin]	–	–	–	–	IC50 (GLUT1): 10 µM
O=C(CN1C(=O)S/C(=C/c2ccco2)C1=O)Nc1nc2ccccc2s1 [Compound F18, N-(benzo[d]thiazol-2-yl)-2-(5-(furan-2-ylmethylene)-2,4-dioxothiazolidin-3-yl)acetamide]	at least 50%	at least 50%	neither F18 nor F19 affected the transport activity of GLUT5	~2 times	GLUT1 relative activity retained (human GLUT1): almost completely; cell cycle effect (CEM cells): arrest of the cell cycle in the sub G0/G1phase; caspase 3 [2]: activation; level of CDK2 [2]: decrease; level of endoplasmic stress marker GRP78 [2]: increase; level of phosphorylated mTOR [2]: decrease; ratio of IC50 WBCs to CEM cell line (normal WBCs): 100 times; weight loss or signs of toxicity (CEM xenograft tumor; mouse, in vivo, ip, 50 mg/kg): no considerable weight loss or any other noticeable signs of toxicity
Cc1cccc2sc(NC(=O)CN3C(=O)S/C(=C/c4ccco4)C3=O)nc12 [Compound F8, 2-(5-(Furan-2-ylmethylene)-2,4-dioxothiazolidin-3-yl)-N-(4-methylbenzo[d]thiazol-2-yl)acetamide]	at least 50%	at least 50%	–	–	–
